The text below walks through data of BindingDB's records for doi:10.1021/acs.jmedchem.6b00914 (Amri, 2016).

The experiment has as its target T1, Sodium- and chloride-dependent glycine transporter 2 (Homo sapiens, UniProt Q9Y345).
T1 sequence (Q9Y345 whole entry): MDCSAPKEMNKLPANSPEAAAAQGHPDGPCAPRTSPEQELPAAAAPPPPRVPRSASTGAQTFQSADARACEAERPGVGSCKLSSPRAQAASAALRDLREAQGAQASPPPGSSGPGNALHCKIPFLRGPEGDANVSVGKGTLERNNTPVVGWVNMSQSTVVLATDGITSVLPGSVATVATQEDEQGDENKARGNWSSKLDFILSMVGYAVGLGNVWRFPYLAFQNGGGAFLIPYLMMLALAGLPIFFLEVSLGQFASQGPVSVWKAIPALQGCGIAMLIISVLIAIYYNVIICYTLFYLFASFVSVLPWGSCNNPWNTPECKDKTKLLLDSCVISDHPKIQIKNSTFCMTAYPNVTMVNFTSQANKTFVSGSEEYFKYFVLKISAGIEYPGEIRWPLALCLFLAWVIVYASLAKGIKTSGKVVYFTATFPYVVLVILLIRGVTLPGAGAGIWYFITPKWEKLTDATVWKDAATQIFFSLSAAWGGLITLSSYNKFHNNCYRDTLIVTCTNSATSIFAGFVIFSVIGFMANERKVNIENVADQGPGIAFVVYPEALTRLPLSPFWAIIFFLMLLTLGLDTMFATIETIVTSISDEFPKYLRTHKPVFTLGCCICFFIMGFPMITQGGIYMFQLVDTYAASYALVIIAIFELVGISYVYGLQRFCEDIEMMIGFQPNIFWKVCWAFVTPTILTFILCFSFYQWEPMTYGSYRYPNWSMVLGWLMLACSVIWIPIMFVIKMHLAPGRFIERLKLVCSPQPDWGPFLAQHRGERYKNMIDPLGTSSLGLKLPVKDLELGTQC
Description: Inhibition of human glycine transporter-2 expressed in HEK293 cells assessed as reduction in [14C]glycine uptake preincubated for 10 mins followed by [14C]glycine addition measured after 3 hrs by scintillation proximity assay. In outline: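 HEK293 cells stably transfected with GlyT-2 (Geneticin-selected polyclonal population) were plated on poly-L-lysine-coated plates in DMEM/10% FBS and incubated overnight. The [¹⁴C]glycine uptake SPA was then run as for JAR cells: uptake buffer, 10 min room-temperature preincubation, 3 h incubation at 37 °C.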

SMILES strings stand for the structures.

The term IC50 denotes the concentration at which inhibition is half-maximal.

For `CC(NC(=O)c1ccc(C(F)(F)F)cc1Cl)C1(N2CCN(S(=O)(=O)c3cn(C)nn3)CC2)CCC(F)(F)CC1` (stereo unspecified), the half-inhibitory concentration (IC50) is above 75 µM.
